This sample holds only a part of the variants without activity.
B1: tRNA (parent)
chain: GUUCCGUUGGCGUAAUGGUAACGCGUCUCCCUCCUAAGGAGAAGACUGCGGGUUCGAGUCCCGUACGGAACG

Variants of: B1
Test: yeast fitness relative to wild type (ratio to wild type); higher = fitter; tRNA-Arg(CCU), competitive growth, 37 C, YPD
In short: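 Variants of the tRNA-Arg(CCU) gene were chemically synthesised with a 3% per-site mutation rate across 69 sites and placed at the native genomic locus in Saccharomyces cerevisiae. Six parallel replicates of the pooled strains were competed in YPD at 37°C for 24 hours, and gene amplicons from the start and end populations were read by 100-nucleotide paired-end sequencing. Darwinian fitness relative to wild type was derived from changes in genotype frequencies. Genotypes required ≥ 100 starting reads, and estimates < 0.5 were set to 0.5.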

First: GUUCCGUUUGCGUAAUGGUAACGCGUCUCCCUCCUAAGGAGAAGACUGCGGGUUCGAGUCCCAUUCGGAACG [G9U G63A A65U]
Second: GUUCCGUUCGCGUAAUGGUAACGCGUCCCCCUCCUAAGGAGUAGACCGCGGGUUCGAGUCCCGUACGGAACG [G9C U28C A42U U47C]
The yeast fitness of the first is lower: ≤ 0.5 for the first, 0.54 for the second.

GUUCCGUUGACGUCAUGGUAAUGCGUCUCCCUCCUAAGGAGAAGACUGCGGGUUCGAGUCCCGUACGGAACG [G10A A14C C22U] and GUUCCGUUUGCGUAAUGGUAACGGGUCUCCCUCCUAAGGAGAAGCCUGCGGGUUCGAGUCCCGUACGGAACG [G9U C24G A45C] cannot be ordered by yeast fitness: ≤ 0.5 for the first, ≤ 0.5 for the second.

Compared with GUUCCGUUCGCGUAAUGGUAACGCGUCUCCCUCCUAAGGAGAAGACGGCGGGUUCGAGUCCCGUACGGAACG [G9C U47G], GUUCCGUUCGCGUAAUGGUAACGCGUCUCCCUCCUAAGGAGAAGACCGCGGGUUCGAGUCCCGUACGGAACG [G9C U47C] is higher in yeast fitness: 0.595 for the first, 0.632 for the second.

GUUCCGUUCGCGUAAUGGUAACGCGUCUCCCUCCAAAGGAGAAGCCGGCGGGUUCGAGUCCGGUCCGGAACG [G9C U35A A45C U47G C62G A65C] and GUUCCGUUGACGUCAUGGUAACGCGUCUCCCACCUAAGGAGAAGACUGCGGGUUCGAGUCCCGUACGGAACG [G10A A14C U32A] cannot be ordered by yeast fitness: ≤ 0.5 for the first, ≤ 0.5 for the second.

Compared with GUUCCGUUCGCGUAAUGGUAACGCGACUCCCUCCUAAGGAGAAGACUGCGGGUUCGAGUCCCGUACGGAACG [G9C U26A], GUUCCGUUCGCGUAAUGGUAACGCGACUCCCUCCUAAGGAGAAGACCAUGGGUUCAAGUCCCGUACCGGACG [G9C U26A U47C G48A C49U G56A G67C A69G] is lower in yeast fitness: 0.613 for the first, ≤ 0.5 for the second.

First: GUUCCGUUGACGUGAUGGUAACGCGUCUCCCUCCUAAGGAGAAGACUGCGGGUUCGAGUCCCGUACGGACCG [G10A A14G A70C]
Second: GUUCCGUUCGCGUAAUGGUAACGCGUCCCCCUCCUAAGGAGAAGACUGCGGGUUCGAGUCCCGUACGGAACG [G9C U28C]
The yeast fitness of the first is lower: 0.535 for the first, 0.675 for the second.

GUUCCGUUGACGUCAUGGUAACGCGUCUCCCUCUUAAGGAGGAGACUGCGGGUUCGAGUCCCGUUCGAAACG [G10A A14C C34U A42G A65U G68A] and GUUCCGUUCGCGUAAUGGUAACGCGACUCCCUCCUAAGGAGAAGACUCCGGGUUCGAGUCCCGUACGGAACG [G9C U26A G48C] cannot be ordered by yeast fitness: ≤ 0.5 for the first, ≤ 0.5 for the second.

GUUCCGUUUGCGUGAUGAUAACGCGUCUCCCUCCUAAGGAGAAGAAUGGGGGUUCGAGUCCCGUACGGAACG [G9U A14G G18A C46A C49G] and GUUCCGUUGACGUUAUGGUAACGCGUCUCCAUCCGAAGGAGAAGAAUGCGGGUUCGAGUCCCGUUCGGAACG [G10A A14U C31A U35G C46A A65U] cannot be ordered by yeast fitness: ≤ 0.5 for the first, ≤ 0.5 for the second.

Compared with GUUCCGUUCGCGUAAUGGUAACGCGUCUCCCCCCUGAGGAGAAGACUGCGGGUUCGAGUCCCGUACGGAUCG [G9C U32C A36G A70U], GUUCCGUUUGCGUAAUGGUAACGCGUCUCCCUCCUAAGGAGAGGACUGCGGGUUCGAGUCCCGUACGGAACG [G9U A43G] is higher in yeast fitness: ≤ 0.5 for the first, 0.817 for the second.

GUUCCGUUUGAGUGAUGGUAACGUGUCUCCCUCCUAAGGACAAGACUGCGGGUUGGAGUCCCGUACGGAACG [G9U C11A A14G C24U G41C C55G] and GUUCCGUUCGCGUAAUGGCAACGCGUCUUCCUCCUUAGGAGAAGACUGCGGGUUCGAGUCCCGUACAGAACG [G9C U19C C29U A36U G67A] cannot be ordered by yeast fitness: ≤ 0.5 for the first, ≤ 0.5 for the second.

GUUCCGUUGACGUGAUGGUAACGCGUCUCCCUUCUAAGGAGAAGACUGCGGGUUCGAGUCCCGUACGGAACG [G10A A14G C33U] and GUUCCGUUCGCGUAAUGGUAACGCGUCUCCCCCCUAAGGAGAAGACUGCGGGCUCGAGUCCCGUACGGAACG [G9C U32C U53C] cannot be ordered by yeast fitness: ≤ 0.5 for the first, ≤ 0.5 for the second.

Compared with GUUCCGUUCGCGUAAUGGUAACGCGUCACCCUCCUAAGGAGAAGCCUCCGGGUUCGAGUCCGGUACGGAACG [G9C U28A A45C G48C C62G], GUUCCGUUUGCGUAAUGGUACCGCGUCUCCCUCCUAAGGAGUACACUGCGGGCUCGAGUCCCGUACGGAACG [G9U A21C A42U G44C U53C] is lower in yeast fitness: 0.545 for the first, ≤ 0.5 for the second.

GUUCCGUUCGCGUAAUGGCAACGUGUAUCCCUCCUAAGGAGAAGACUGCGGGUUCGAGUCCCGUACGAAACG [G9C U19C C24U C27A G68A] and GUUCCGUUGACGUCAUGGUAACGCGUGUCCCUCCUAAGGAGAAGAGUGCGGGUUCGAGUCCCGUGCGGAACG [G10A A14C C27G C46G A65G] cannot be ordered by yeast fitness: ≤ 0.5 for the first, ≤ 0.5 for the second.

GUUCCGUUCGCGUAAUGGUAACGCGUCCCCCUCCUAAGGAGAACACUGCGAGUUCGAGUCCCGUACGGAACG [G9C U28C G44C G51A] and GUUCCGUUCGCGUAAUGGUAACGCGUCUCCCACCUAAGGAGAAGACUGCGGGUUUGUGUCCAGUACGGAACG [G9C U32A C55U A57U C62A] cannot be ordered by yeast fitness: ≤ 0.5 for the first, ≤ 0.5 for the second.

First: GUUCCGUUUGCGUCAUGGUAACGUGUCUCCCUCCCAAGGAGAAGAGUGCGGAUUCGAGUCACGUACGGAACG [G9U A14C C24U U35C C46G G52A C61A]
Second: GUUCCGUUCGCGUAAUGGUAACGCGUCACCCUCCUAAGGAGAAGAUUGCGGGUUCGAGUCCCGUACGGAUCG [G9C U28A C46U A70U]
The yeast fitness of the first is lower: ≤ 0.5 for the first, 0.615 for the second.

GUUCCGUUGACGUUAUGGUAACGCGUCUCUCUCCUACGGAGAAGACUGCGGGAUCGAGUCCCGUACGGAACG [G10A A14U C30U A37C U53A] and GUUCCGUUCGCGUAAUGGCAACGCGUCUCCAUCCUAAGGAGAAGACUGCGGGUUCGACUCCCGUACGGAUCG [G9C U19C C31A G58C A70U] cannot be ordered by yeast fitness: ≤ 0.5 for the first, ≤ 0.5 for the second.

GUUCCGUUCGCGUAAUGGUAACGCGUCUCCCACCUAAGGAGAAGACUGCGGGUUCCAGUCCCGUACGGAACG [G9C U32A G56C] and GUUCCGUUGACGUGAUGGUAACGCGUCUGCCUCCUAAGGAGAAGACUGCGGGUUCGAGUCCCGUACGGAACG [G10A A14G C29G] cannot be ordered by yeast fitness: ≤ 0.5 for the first, ≤ 0.5 for the second.

Going from GUUCCGUUCGCGUAAUGGUAACGCGUCCCCUUCCUAAGGAGAAGACUGCGGGUUCGAGUCCCGUACGGAACG [G9C U28C C31U] to GUUCCGUUUGCGUAAGGGUAACGCGUCUCCCUCCUAAGGAGAAGACUGCGGGUUCGAGUCCCGUACGGAACG [G9U U16G], the yeast fitness rises from ≤ 0.5 to 0.612.

Compared with GUUCCGUUUGCGUAAUGGUAACGCGUCUCCCUCCUAAGGAGAAGACUGCGGGUUCGAGUCCCAUACGGAACG [G9U G63A], GUUCCGUUUGCGUAAUGGUAAGGCGUCUCCCUCCUAAGGAGAAGACUGCGGGUUCGAGUCCCGUACGGAUCG [G9U C22G A70U] is lower in yeast fitness: 0.71 for the first, 0.623 for the second.
